This passage reports IC50, inhibition in vivo and Activity results from ChEMBL document CHEMBL1154735, “A strategy to minimize reactive metabolite formation: discovery of (S)-4-(1-cyclopropyl-2-methoxyethyl)-6-[6-(difluoromethoxy)-2,5-dimethylpyridin-3-ylamino]-5-oxo-4,5-dihydropyrazine-2-carbonitrile as a potent, orally bioavailable corticotropin-releasing factor-1 receptor antagonist” (J Med Chem, 2009).

Activity calls are given as the source filed them. No cut-off for these calls is given here.

Broadly, the IC50 is the concentration that inhibits the measured activity by half. The low end stands for greater potency in that assay, the high end for weaker potency in that assay. As usually defined, the inhibition in vivo is the drop in the measured response relative to a control, in per cent.

Assay [1] is described as follows: Displacement of [125I]sauvagine from CRF2 receptor in porcine choroid plexus homogenate by binding titration assay. The format is tissue-based, Sus scrofa. In a few lines: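 Porcine choroid plexus homogenate; inhibition of [125I]-sauvagine binding measured in a titration format.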
A general note: Loss of bound radioactivity is the signal in a displacement assay; it reports binding, not function.

The subject of assay [2] is Rattus norvegicus. As to the kind of experiment: Ex vivo receptor occupancy of CRF1 receptor in Sprague-Dawley rat brain parietal assessed as inhibition of [125I]sauvagine binding at 10 mg/kg, po after 90 mins by autoradiography. Type of assay: functional. As to conditions: 1.5 h.
The subject of assay [3] is Rattus norvegicus. In words: Anxiolytic activity in Sprague-Dawley rat assessed as decrease in exit latency at 10 mg/kg, po after 60 mins by defensive withdrawal test. Type of assay: functional, organism-based. Set-up: dose 10 mg/kg.

In the case of `CC[C@H](C)[C@H](NC(=O)[C@@H](NC(=O)[C@H](CC(=O)O)NC(=O)[C@H](CC(C)C)NC(=O)[C@H](CC(C)C)NC(=O)[C@H](CC(C)C)NC(=O)[C@H](CCCN=C(N)N)NC(=O)[C@H](CC(N)=O)NC(=O)[C@H](CC(N)=O)NC(=O)[C@H](C)NC(=O)[C@H](C)NC(=O)[C@H](CCC(N)=O)NC(=O)[C@H](CCC(N)=O)NC(=O)[C@H](CCCCN)NC(=O)[C@H](CCC(=O)O)NC(=O)[C@H](CCCCN)NC(=O)[C@H](CCC(=O)O)NC(=O)[C@H](CCC(N)=O)NC(=O)[C@H](CCCCN)NC(=O)[C@H](CCC(=O)O)NC(=O)[C@@H](NC(=O)[C@H](CCC(=O)O)NC(=O)[C@@H](NC(=O)[C@H](CCSC)NC(=O)[C@H](CCCCN)NC(=O)[C@H](CCCN=C(N)N)NC(=O)[C@H](CC(C)C)NC(=O)[C@H](CC(C)C)NC(=O)[C@H](CCC(=O)O)NC(=O)[C@H](CC(C)C)NC(=O)[C@H](CO)NC(=O)[C@H](CC(C)C)NC(=O)[C@H](CC(=O)O)NC(=O)[C@@H](NC(=O)[C@H](CO)NC(=O)[C@@H](NC(=O)[C@@H]1CCCN1C(=O)[C@@H]1CCCN1C(=O)CNC(=O)[C@@H]1CCC(=O)N1)[C@@H](C)CC)[C@@H](C)CC)[C@@H](C)CC)[C@@H](C)CC)[C@@H](C)O)C(=O)O` [SAUVAGINE], in assay [1], the IC50 stood at 0.58 nM. `COCC(COC)Nc1nc(C)nc2c(-c3ccc(Cl)cc3Cl)c(C)nn12`: the inhibition in vivo at 10 mg/kg in the assay on Rattus norvegicus [2] worked out at 89%. Besides, the outcome in the assay with Rattus norvegicus [3] was Active.
